This is an account of results in ChEMBL document CHEMBL3352683, “Rational design of urea-based glutamate carboxypeptidase II (GCPII) inhibitors as versatile tools for specific drug targeting and delivery” (Bioorg Med Chem, 2014).

SMILES strings stand for the structures.

For the test, the target named is Glutamate carboxypeptidase 2 (Homo sapiens, UniProt Q04609). Put plainly: Inhibition of human recombinant N-terminal Avi-tagged glutamate carboxypeptidase 2 extracellular domain (44 to 750 amino acids) using pteroyl-di-L-glutamate substrate by HPLC method. In a few lines: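 Avi-GCPII (0.2 ng) in 25 mM Bis-Tris propane, 150 mM NaCl, 0.001% octaethylene glycol monododecyl ether, pH 7.4, preincubated with inhibitor (ten concentrations) 5 min at 37 °C. Reaction started with pteroyl-di-L-glutamate (20 µl of 4 µM stock), run 20 min at 37 °C, stopped with 2-PMPA. Substrate and product separated by isocratic HPLC, detected at 281 nm; IC50 from full curves, Ki mean ± SD, duplicate or triplicate.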
Glutamate carboxypeptidase 2, sequence (Q04609 whole entry, the tested form may be a part): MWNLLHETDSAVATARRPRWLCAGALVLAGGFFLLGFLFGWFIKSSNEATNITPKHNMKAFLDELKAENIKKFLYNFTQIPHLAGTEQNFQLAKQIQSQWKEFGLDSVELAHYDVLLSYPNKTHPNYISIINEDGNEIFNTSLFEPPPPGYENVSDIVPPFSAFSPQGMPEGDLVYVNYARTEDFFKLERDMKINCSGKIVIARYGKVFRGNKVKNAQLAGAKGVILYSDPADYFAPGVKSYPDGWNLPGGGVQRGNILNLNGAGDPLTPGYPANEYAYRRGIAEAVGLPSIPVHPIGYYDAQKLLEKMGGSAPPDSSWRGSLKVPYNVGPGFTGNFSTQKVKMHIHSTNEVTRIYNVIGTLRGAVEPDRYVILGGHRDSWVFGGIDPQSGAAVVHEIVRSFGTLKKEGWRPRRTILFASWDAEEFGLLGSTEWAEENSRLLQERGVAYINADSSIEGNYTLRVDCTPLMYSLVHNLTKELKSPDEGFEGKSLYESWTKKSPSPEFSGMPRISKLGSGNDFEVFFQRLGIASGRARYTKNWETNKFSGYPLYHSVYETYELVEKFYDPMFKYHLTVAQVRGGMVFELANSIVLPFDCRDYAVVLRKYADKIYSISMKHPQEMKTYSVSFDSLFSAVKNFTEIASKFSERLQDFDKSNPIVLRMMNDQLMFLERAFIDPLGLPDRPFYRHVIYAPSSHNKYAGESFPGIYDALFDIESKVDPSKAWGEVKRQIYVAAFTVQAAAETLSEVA
As a reminder, the Ki is the equilibrium dissociation constant of an inhibitor or competing ligand from its target. Consider `O=C(O)CC[C@H](NC(=O)N[C@@H](CCCCNC(=O)CCOCCOCCOCCOCCOCCOCCOCCOCCNC(=O)CCCC[C@@H]1SC[C@@H]2NC(=O)N[C@@H]21)C(=O)O)C(=O)O`, for which the Ki was 6.39 nM.

Turning to `O=C(O)CC[C@H](NC(=O)N[C@@H](CCCCNC(=O)CCOCCOCCOCCOCCOCCOCCOCCOCCOCCOCCOCCOCCNC(=O)CCCC[C@@H]1SC[C@@H]2NC(=O)N[C@@H]21)C(=O)O)C(=O)O`, the inhibition constant Ki was 10.5 nM.

`CC(=O)NCCOc1ccccc1CC(=O)NCCCC[C@H](NC(=O)N[C@@H](CCC(=O)O)C(=O)O)C(=O)O`: the Ki was determined as 1.58 nM.

For the compound `O=C(O)CC[C@H](NC(=O)N[C@@H](CCCCNC(=O)Cc1ccccc1OCCNC(=O)CCOCCOCCOCCOCCOCCOCCOCCOCCOCCOCCOCCOCCNC(=O)CCCC[C@H]1SC[C@H]2NC(=O)N[C@H]21)C(=O)O)C(=O)O`, the Ki worked out at 28.1 nM.

In the case of `CC(=O)NCCOc1ccccc1NC(=O)NCCCC[C@H](NC(=O)N[C@@H](CCC(=O)O)C(=O)O)C(=O)O`, the Ki is 0.377 nM.

With `O=C(O)CC[C@H](NC(=O)N[C@@H](CCCCNC(=O)Nc1ccccc1OCCNC(=O)CCOCCOCCOCCOCCOCCOCCOCCOCCOCCOCCOCCOCCNC(=O)CCCC[C@@H]1SC[C@@H]2NC(=O)N[C@@H]21)C(=O)O)C(=O)O`, the Ki was 7.6 nM.

As for `CC(=O)N(CCCC[C@H](NC(=O)N[C@@H](CCC(=O)O)C(=O)O)C(=O)O)Cc1ccccc1`, the Ki was found to be 0.312 nM.

Regarding `O=C(O)CC[C@H](NC(=O)N[C@@H](CCCCN(Cc1ccccc1)C(=O)CCOCCOCCOCCOCCOCCOCCOCCOCCOCCOCCOCCOCCNC(=O)CCCC[C@@H]1SC[C@@H]2NC(=O)N[C@@H]21)C(=O)O)C(=O)O`, the inhibitory constant (Ki) came to 3.42 nM.

As for `CC(=O)NCCOc1ccccc1C(=O)NCCCC[C@H](NC(=O)N[C@@H](CCC(=O)O)C(=O)O)C(=O)O`, the Ki was determined as 0.601 nM.

Turning to `O=C(O)CC[C@H](NC(=O)N[C@@H](CCCCNC(=O)c1ccccc1OCCNC(=O)CCOCCOCCOCCOCCOCCOCCOCCOCCOCCOCCOCCOCCNC(=O)CCCC[C@@H]1SC[C@@H]2NC(=O)N[C@@H]21)C(=O)O)C(=O)O`, the Ki is 11 nM.

`CC(=O)NCCOc1cc(F)ccc1C(=O)NCCCC[C@H](NC(=O)N[C@@H](CCC(=O)O)C(=O)O)C(=O)O`: the Ki was found to be 1.01 nM.

Turning to `CC(=O)NCCOc1cc(Cl)ccc1C(=O)NCCCC[C@H](NC(=O)N[C@@H](CCC(=O)O)C(=O)O)C(=O)O`, the Ki is 0.722 nM.

Take `CC(=O)NCCOc1cc(Br)ccc1C(=O)NCCCC[C@H](NC(=O)N[C@@H](CCC(=O)O)C(=O)O)C(=O)O`: the Ki is 0.268 nM.

Take `CC(=O)NCCOc1cc(I)ccc1C(=O)NCCCC[C@H](NC(=O)N[C@@H](CCC(=O)O)C(=O)O)C(=O)O`: the Ki stood at 0.6 nM.

As to `CC(=O)N(CCCC[C@H](NC(=O)N[C@@H](CCC(=O)O)C(=O)O)C(=O)O)Cc1ccc(Br)cc1`, the Ki amounted to 0.0449 nM.

Take `CC(=O)NCCOc1cc(Br)ccc1NC(=O)NCCCC[C@H](NC(=O)N[C@@H](CCC(=O)O)C(=O)O)C(=O)O`: the Ki turned out to be 0.221 nM.

As for `O=C(O)CC[C@H](NC(=O)N[C@@H](CCCCNC(=O)Nc1ccc(Br)cc1OCCNC(=O)CCOCCOCCOCCOCCOCCOCCOCCOCCOCCOCCOCCOCCNC(=O)CCCC[C@@H]1SC[C@@H]2NC(=O)N[C@@H]21)C(=O)O)C(=O)O`, the Ki is 3.88 nM.

With `CC(=O)NCCCC[C@H](NC(=O)N[C@@H](CCC(=O)O)C(=O)O)C(=O)O`, the Ki stood at 0.174 nM.

`NCCCC[C@H](NC(=O)N[C@@H](CCC(=O)O)C(=O)O)C(=O)O`: the inhibition constant Ki came to 44.3 nM.
